The subject of assay [1] is Jurkat. Nature of the assay: Cytotoxicity against human Jurkat cells after 4 days by MTT assay. Format: cell-based. To be noted: 96 h. (In general: Tetrazolium dyes change colour on reduction, which living cells bring about.)
Assay [2] is described as follows: Immunosuppressive activity in ICR mouse B cells assessed as inhibition of LPS-stimulated cell proliferation after 72 hrs by MTT assay. The assay is classed as functional, cell-based.
Assay [3] has as its target Dihydroorotate dehydrogenase (quinone), mitochondrial (Homo sapiens, UniProt Q02127). Nature of the assay: Inhibition of human DHODH expressed in Escherichia coli BL21(DE3) using L-dihydroorotate as substrate after 10 mins by DCIP dye reduction assay.
The nature of assay [4]: Immunosuppressive activity in mouse T cells assessed as inhibition of two way mixed lymphocyte reaction after 4 days by MTT assay. Format: functional, cell-based. To be noted: T-cell, 96 h.
For assay [5], the target named is T1, Dihydroorotate dehydrogenase (Plasmodium falciparum) (UniProt Q54A96).
T1 sequence (whole entry): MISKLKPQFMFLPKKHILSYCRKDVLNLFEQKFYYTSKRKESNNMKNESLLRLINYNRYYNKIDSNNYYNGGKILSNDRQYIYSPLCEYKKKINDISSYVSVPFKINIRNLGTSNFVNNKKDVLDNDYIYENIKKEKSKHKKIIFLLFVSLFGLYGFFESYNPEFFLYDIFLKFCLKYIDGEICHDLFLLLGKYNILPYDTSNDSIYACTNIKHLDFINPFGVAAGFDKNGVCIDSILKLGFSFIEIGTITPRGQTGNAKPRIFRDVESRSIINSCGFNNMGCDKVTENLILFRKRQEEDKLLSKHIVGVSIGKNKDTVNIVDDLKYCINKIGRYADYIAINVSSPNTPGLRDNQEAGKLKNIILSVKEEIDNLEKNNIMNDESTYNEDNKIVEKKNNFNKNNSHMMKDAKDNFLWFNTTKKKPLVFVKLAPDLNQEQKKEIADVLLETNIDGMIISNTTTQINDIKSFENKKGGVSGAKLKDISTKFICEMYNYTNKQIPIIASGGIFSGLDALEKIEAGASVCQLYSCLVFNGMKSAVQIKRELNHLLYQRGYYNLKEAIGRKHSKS
Nature of the assay: Inhibition of Plasmodium falciparum DHODH expressed in Escherichia coli BL21 (DE3) using L-dihydroorotate as substrate at 10 uM after 10 mins by DCIP dye reduction assay. The method in brief: (§1)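 DCIP reduction read as absorbance decrease at 600 nm over 5 min. Enzyme preincubated 10 min with compound (DMSO stock diluted in assay buffer); reaction started with dihydroorotate, 500 μM final.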

Assay [6] has as its target T2, Dihydroorotate dehydrogenase (Plasmodium falciparum, UniProt Q54A96).
T2 sequence (Q54A96 whole entry): T1 sequence (whole entry)
Nature of the assay: Inhibition of Plasmodium falciparum DHODH expressed in Escherichia coli BL21 (DE3) using L-dihydroorotate as substrate after 10 mins by DCIP dye reduction assay. The method in brief:
as §1

In assay [7] the test system is T-cell. As to the kind of experiment: Selectivity ratio of IC50 for mouse T cells to IC50 for ICR mouse B cells. The assay is classed as functional.
Assay [8] deals with Jurkat. As to the kind of experiment: Selectivity ratio of IC50 for human Jurkat cells to IC50 for ICR mouse B cells.

SMILES strings stand for the structures. pIC50: −log10 of the molar value.

In general, pIC50 refers to −log10 of the IC50, conventionally taken in molar units. By inhibition is commonly meant the share of the control response that was lost under treatment. Read a low inhibition as a response near the control.

Sequence of Dihydroorotate dehydrogenase (quinone), mitochondrial (Q02127 whole entry): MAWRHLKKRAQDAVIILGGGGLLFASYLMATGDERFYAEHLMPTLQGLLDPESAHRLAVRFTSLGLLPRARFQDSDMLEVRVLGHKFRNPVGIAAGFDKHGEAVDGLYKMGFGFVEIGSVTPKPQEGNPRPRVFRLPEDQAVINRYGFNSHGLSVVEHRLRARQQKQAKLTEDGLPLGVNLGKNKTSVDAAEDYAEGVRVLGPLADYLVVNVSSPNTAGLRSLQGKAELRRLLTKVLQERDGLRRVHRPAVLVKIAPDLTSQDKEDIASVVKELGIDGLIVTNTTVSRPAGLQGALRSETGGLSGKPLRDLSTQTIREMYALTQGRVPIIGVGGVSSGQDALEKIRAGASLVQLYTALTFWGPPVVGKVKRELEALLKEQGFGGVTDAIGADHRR

As for `CC1=NN(c2ccccc2)C(=O)/C1=C/c1ccc(-c2cccc(C(=O)O)c2)o1`, the negative-log IC50 (pIC50) in assay [1] is under 4.00; in assay [2], under 4.00; in assay [3], 5.56; in assay [4], 4.13. This molecule yielded an inhibition in assay [5] of under 20%.
As to `O=C(O)c1ccc(/C=N/c2cccc3ccccc23)cc1`, the pIC50 in assay [3] was 4.81. This molecule also gave an inhibition in assay [5] of under 20%.
`CC(=O)c1sc(Nc2ccc(C)c(Cl)c2)nc1C`: the pIC50 in assay [1] is 5.27; in assay [2], 5.33; in assay [3], 6.03; in assay [6], 6.12; in assay [4], 5.02.
In the same order, the values of `O=C(Nc1nc2ccccc2s1)c1ccc(Cl)cc1Cl` are under 4.00, 4.70, 5.74, 5.33 and 4.23.
For `COc1cccc(C(=O)Nc2nc3ccccc3s2)c1`, the pIC50 in assay [1] is under 4.00; in assay [2], 4.79; in assay [3], 5.17; in assay [4] it was under 4.00. The inhibition in assay [5] is under 20%.
For `O=c1cc(-c2ccc(O)c(O)c2)oc2ccccc12`, the figures for the negative logarithm of the IC50 (pIC50) in assay [3] and in assay [6] were 4.91 and 5.02, respectively.
In assay [1], `C/C=C/C[C@@H](C)[C@@H](O)[C@H]1C(=O)N[C@@H](CC)C(=O)N(C)CC(=O)N(C)[C@@H](CC(C)C)C(=O)N[C@@H](C(C)C)C(=O)N(C)[C@@H](CC(C)C)C(=O)N[C@@H](C)C(=O)N[C@H](C)C(=O)N(C)[C@@H](CC(C)C)C(=O)N(C)[C@@H](CC(C)C)C(=O)N(C)[C@@H](C(C)C)C(=O)N1C` [CYCLOSPORINE] gave a negative logarithm of the IC50 (pIC50) of under 5.00.
`Cc1ccccc1C(=O)Nc1cc(Cl)c(O)c(Cl)c1` gave a negative-log IC50 (pIC50) in assay [3] of 4.79. This molecule returned an inhibition in assay [5] of under 20%.
In the same order, the values of `c1ccc2c(c1)Nc1nc3ccccc3nc1O2` are 4.74 and under 20%.
For `O=C(/C=C/c1ccc(O)c(C(=O)O)c1)c1ccc(Cl)cc1`, the pIC50 in assay [1] was 4.34; in assay [2] it was 5.75; in assay [3], 5.22; in assay [4], 4.52. For the same molecule, the “Ratio IC50” value worked out at 17 in assay [7] and 26 in assay [8]. In assay [5], this molecule showed an inhibition of under 20%.
For `C/C(O)=C(\C#N)C(=O)Nc1ccc(C(F)(F)F)cc1` [TERIFLUNOMIDE], the pIC50 in assay [1] was 4.57; in assay [2], 5.39; in assay [4], 4.32.
The molecule `O=C(/C=C/c1ccc(F)cc1)Nc1ccccn1` showed a negative logarithm of the IC50 (pIC50) in assay [3] of 4.89. The molecule also returned an inhibition in assay [5] of under 20%.
On to `O=C(Nc1nc2ccccc2s1)c1cccc(C(Cl)(Cl)Cl)c1`, for which the negative logarithm of the IC50 (pIC50) in assay [1] was 4.36; in assay [2], 5.06; in assay [3] it was 6.47; in assay [6], 5.71; in assay [4], 4.60.
In the case of `Oc1ccc(/N=C/c2ccc3ccccc3c2)cc1`, the negative-log IC50 (pIC50) in assay [1] is 4.34; in assay [2], 5.00; in assay [3], 5.40; in assay [4] it was 5.02. In assay [5], this molecule yielded an inhibition of under 20%.
`CCc1cccc(NC(=O)/C=C/c2ccc(Cl)c(Cl)c2)c1`: the negative logarithm of the IC50 (pIC50) was 4.52 in assay [1], 4.95 in assay [2], 6.26 in assay [3] and 5.08 in assay [4]. In assay [5], this molecule yielded an inhibition of under 20%.
In the same order, the values of `Oc1ccc(/C=N/c2cccc3ccccc23)c(O)c1` are 4.58, 4.95, 6.11, 4.63 and under 20%.
In turn, `Cc1ccc(C)c(/N=C/c2cccc(O)c2O)c1` gave a negative logarithm of the IC50 (pIC50) in assay [3] of 4.75. Moreover, the inhibition in assay [5] was under 20%.
In the case of `Brc1ccc(-c2csc(N/N=C/c3ccccc3)n2)cc1`, the pIC50 in assay [1] was 5.97; in assay [2], under 4.00; in assay [3] it was 5.48; in assay [4], under 4.00. This molecule showed an inhibition in assay [5] of under 20%.
With `O=Cc1ccccc1/C=N/Nc1nc(-c2ccccc2)cs1`, the pIC50 in assay [1] is under 4.00; in assay [2] it was 4.85; in assay [3], 6.96; in assay [4], 4.91. Besides, the inhibition in assay [5] is under 20%.
Turning to `COC(=O)c1ccc(Nc2nc(-c3ccc(Cl)cc3)c(C)s2)cc1`, the pIC50 in assay [1] is 4.80; in assay [2], 4.89; in assay [3], 5.90; in assay [4], 4.88. Further, in assay [5], the inhibition is under 20%.
